Target: T1, fMet-Leu-Phe receptor (Homo sapiens) (UniProt P21462)
T1 sequence (whole entry): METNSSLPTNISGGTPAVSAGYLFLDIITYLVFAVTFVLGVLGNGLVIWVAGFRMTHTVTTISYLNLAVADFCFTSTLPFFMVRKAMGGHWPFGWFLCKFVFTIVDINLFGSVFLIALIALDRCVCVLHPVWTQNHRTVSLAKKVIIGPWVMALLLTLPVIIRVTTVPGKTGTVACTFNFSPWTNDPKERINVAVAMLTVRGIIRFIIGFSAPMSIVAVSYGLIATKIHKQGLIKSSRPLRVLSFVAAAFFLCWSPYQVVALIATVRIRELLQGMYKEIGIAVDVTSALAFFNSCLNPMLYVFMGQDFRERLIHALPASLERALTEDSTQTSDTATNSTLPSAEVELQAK
Assay: Inhibitory activity against Human formylpeptide receptor (FPR) of human leukemia HL-60 cells
Assay type: cell-based
Method in brief: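 HL-60 cells differentiated 48 h with 0.2 mM dibutyryl cAMP, washed, then treated with 5 μM cytochalasin B (5–10 min, 37 °C). Stimulated 10 min with 30 nM f-MLF. N-acetyl-β-D-glucosaminidase release read at 410 nm on p-nitrophenyl substrate after spontaneous-release subtraction. Duplicate wells; IC20/IC50 as mean ± SD of independent experiments.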

First: C/C=C/C[C@@H](C)[C@@H](O)[C@H]1C(=O)N[C@@H](CC)C(=O)N(C)CC(=O)N(C)[C@H](CC(C)C)C(=O)N[C@H](C(C)C)C(=O)N[C@@H](CC(C)C)C(=O)N[C@@H](C)C(=O)N[C@H](C)C(=O)N(C)[C@@H](CC(C)C)C(=O)N(C)[C@@H](CC(C)C)C(=O)N(C)[C@@H](C(C)C)C(=O)N1C
Second: C/C=C/C[C@@H](C)[C@@H](O)[C@H]1C(=O)N[C@@H](CCC)C(=O)N(C)CC(=O)N(C)[C@H](CC(C)C)C(=O)N[C@H](C(C)C)C(=O)N[C@@H](CC(C)C)C(=O)N[C@@H](C)C(=O)N[C@H](C)C(=O)N(C)[C@@H](CC(C)C)C(=O)N(C)[C@@H](CC(C)C)C(=O)N(C)[C@@H](C(C)C)C(=O)N1C
The IC20 of the first is higher: > 10000 nM for the first, 8100 nM for the second.

Going from `CC(C)C[C@@H]1C(=O)N[C@@H](C(C)C)C(=O)N(C)[C@H](CC(C)C)C(=O)N[C@@H](C)C(=O)N[C@H](C)C(=O)N(C)[C@@H](CC(C)C)C(=O)N(C)[C@@H](CC(C)C)C(=O)N(C)[C@@H](C(C)C)C(=O)N(C)[C@@H](CC(C)C)C(=O)N[C@@H](C(C)C)C(=O)N(C)CC(=O)N1C` to `CC/C=C/C[C@@H](C)[C@@H](O)[C@H]1C(=O)N[C@@H]([C@@H](C)O)C(=O)N(C)CC(=O)N(C)[C@H](CC(C)C)C(=O)N[C@H](C(C)C)C(=O)N(C)[C@H](CC(C)C)C(=O)N[C@@H](C)C(=O)N[C@H](C)C(=O)N(C)[C@@H](CC(C)C)C(=O)N(C)[C@@H](CC(C)C)C(=O)N(C)[C@@H](C(C)C)C(=O)N1C`, the IC20 falls from 4200 nM to 2200 nM (1.9-fold).

First: C/C=C/C[C@@H](C)[C@@H](O)[C@H]1C(=O)N[C@@H](C(C)C)C(=O)N(C)CC(=O)N(C)[C@H](CC(C)C)C(=O)N[C@H](C(C)C)C(=O)N(C)[C@H](CC(C)C)C(=O)N[C@@H](C)C(=O)N[C@H](C)C(=O)N(C)[C@@H](CC(C)C)C(=O)N[C@@H](CC(C)C)C(=O)N(C)[C@@H](C(C)C)C(=O)N1C
Second: C/C=C/C[C@@H](C)[C@@H](O)[C@H]1C(=O)N[C@@H](CCC)C(=O)N(C)CC(=O)N(C)[C@H](CC(C)C)C(=O)N[C@H](C(C)C)C(=O)N(C)[C@H](CC(C)C)C(=O)N[C@@H](C)C(=O)N[C@H](C)C(=O)N(C)[C@@H](CC(C)C)C(=O)N[C@@H](CC(C)C)C(=O)N(C)[C@@H](C(C)C)C(=O)N1C
The IC20 of the first is 2.1-fold higher: 1400 nM for the first, 660 nM for the second.

First: C/C=C/C[C@@H](C)[C@@H](O)[C@H]1C(=O)N[C@@H]([C@@H](C)O)C(=O)N(C)CC(=O)N(C)[C@H](CC(C)C)C(=O)N[C@@H](C(C)C)C(=O)N(C)[C@H](CC(C)C)C(=O)N[C@@H](C)C(=O)N[C@](O)(C(C)C)C(=O)N(C)[C@@H](CC(C)C)C(=O)N[C@@H](CC(C)C)C(=O)N(C)[C@@H](C(C)C)C(=O)N1C
Second: C/C=C/C[C@@H](C)[C@@H](O)[C@H]1C(=O)N[C@@H]([C@@H](C)O)C(=O)N(C)CC(=O)N(C)[C@H](CC(C)C)C(=O)N[C@@H](CC(C)C)C(=O)N(C)[C@H](CC(C)C)C(=O)N[C@@H](C)C(=O)N[C@H](C)C(=O)N(C)[C@@H](CC(C)C)C(=O)N[C@@H](CC(C)C)C(=O)N(C)[C@@H](C(C)C)C(=O)N1C
The IC20 of the first is 4.7-fold higher: 930 nM for the first, 200 nM for the second.

`C/C=C/C[C@@H](C)[C@@H](O)[C@H]1C(=O)N[C@@H](CC)C(=O)N(C)CC(=O)N[C@@H](CC(C)C)C(=O)N[C@H](C(C)C)C(=O)N(C)[C@H](CC(C)C)C(=O)N[C@@H](C)C(=O)N[C@H](C)C(=O)N(C)[C@@H](CC(C)C)C(=O)N(C)[C@@H](CC(C)C)C(=O)N(C)[C@@H](C(C)C)C(=O)N1C` and `C/C=C/C[C@@H](C)[C@@H](O)[C@H]1C(=O)N[C@@H](CC)C(=O)N(C)CC(=O)N[C@@H](C(C)C)C(=O)N[C@H](C(C)C)C(=O)N(C)[C@H](CC(C)C)C(=O)N[C@@H](C)C(=O)N[C@H](C)C(=O)N(C)[C@@H](CC(C)C)C(=O)N(C)[C@@H](CC(C)C)C(=O)N(C)[C@@H](C(C)C)C(=O)N1C` cannot be ordered by IC20: > 10000 nM for the first, > 10000 nM for the second.

Compared with `C/C=C/C[C@@H](C)[C@@H](O)[C@H]1C(=O)N[C@@H](CC)C(=O)N(C)CC(=O)N[C@@H]([C@@H](C)CC)C(=O)N[C@H](C(C)C)C(=O)N(C)[C@H](CC(C)C)C(=O)N[C@@H](C)C(=O)N[C@H](C)C(=O)N(C)[C@@H](CC(C)C)C(=O)N(C)[C@@H](CC(C)C)C(=O)N(C)[C@@H](C(C)C)C(=O)N1C`, `C/C=C/C[C@@H](C)[C@@H](O)[C@H]1C(=O)N[C@@H]([C@@H](C)O)C(=O)N(C)CC(=O)N[C@@H](C(C)C)C(=O)N[C@H](C(C)C)C(=O)N(C)[C@H](CC(C)C)C(=O)N[C@@H](C)C(=O)N[C@H](C)C(=O)N(C)[C@@H](CC(C)C)C(=O)N(C)[C@@H](CC(C)C)C(=O)N(C)[C@@H](C(C)C)C(=O)N1C` is higher in IC20: 2800 nM for the first, > 10000 nM for the second.

Going from `CC/C=C/C[C@@H](C)[C@@H](O)[C@H]1C(=O)N[C@@H](CC)C(=O)N(C)CC(=O)N(C)[C@H](CC(C)C)C(=O)N[C@H](C(C)C)C(=O)N(C)[C@@H](C)C(=O)N[C@@H](C)C(=O)N[C@H](C)C(=O)N(C)[C@@H](CC(C)C)C(=O)N(C)[C@@H](CC(C)C)C(=O)N(C)[C@@H](C(C)C)C(=O)N1C` to `CC/C=C/C[C@@H](C)[C@@H](O)[C@H]1C(=O)N[C@@H](CC)C(=O)N(C)CC(=O)N(C)[C@@H]([C@@H](C)CC)C(=O)N[C@H](C(C)C)C(=O)N(C)[C@H](CC(C)C)C(=O)N[C@@H](C)C(=O)N[C@H](C)C(=O)N(C)[C@@H](CC(C)C)C(=O)N(C)[C@@H](CC(C)C)C(=O)N(C)[C@@H](C(C)C)C(=O)N1C`, the IC20 falls from > 10000 nM to 1000 nM.

`C/C=C/C[C@@H](C)[C@@H](O)[C@H]1C(=O)N[C@@H](CC)C(=O)N(C)CC(=O)N(C)[C@H](CC(C)C)C(=O)N[C@H](C(C)C)C(=O)N(C)[C@H](CC(C)C)C(=O)N[C@@H](C)C(=O)N[C@H](C)C(=O)N(C)[C@@H](CC(C)C)C(=O)N(C)[C@@H](CC(C)C)C(=O)N(C)[C@@H]([C@@H](C)CC)C(=O)N1C` and `CC/C=C/C[C@@H](C)[C@@H](O)[C@H]1C(=O)N[C@@H](CCC)C(=O)N(C)CC(=O)N(C)[C@H](CC(C)C)C(=O)N[C@H](C(C)C)C(=O)N(C)[C@H](CC(C)C)C(=O)N[C@@H](C)C(=O)N[C@H](C)C(=O)N(C)[C@@H](CC(C)C)C(=O)N(C)[C@@H](CC(C)C)C(=O)N(C)[C@@H](C(C)C)C(=O)N1C` are within 1.5-fold of each other in IC20: 2900 nM for the first, 2600 nM for the second.

Going from `C/C=C/C[C@@H](C)[C@@H](O)[C@H]1C(=O)N[C@@H](CCC)C(=O)N(C)CC(=O)N(C)[C@H](CC(C)C)C(=O)N[C@@H](CCC)C(=O)N(C)[C@H](CC(C)C)C(=O)NC(C)C(=O)N[C@H](C)C(=O)N(C)[C@@H](CC(C)C)C(=O)N(C)[C@@H](CC(C)C)C(=O)N(C)[C@@H](C(C)C)C(=O)N1C` (stereo not given in full) to `C/C=C/C[C@@H](C)[C@@H](O)[C@H]1C(=O)N[C@@H](CCC)C(=O)N(C)CC(=O)N(C)[C@H](CC(C)C)C(=O)N[C@@H](CC(C)C)C(=O)N(C)[C@H](CC(C)C)C(=O)N[C@@H](C)C(=O)N[C@H](C)C(=O)N(C)[C@@H](CC(C)C)C(=O)N(C)[C@@H](CC(C)C)C(=O)N(C)[C@@H](C(C)C)C(=O)N1C`, the IC20 rises from 200 nM to 8900 nM (44-fold).

First: CC/C=C/C[C@@H](C)[C@@H](O)[C@H]1C(=O)N[C@@H](CC)C(=O)N(C)CC(=O)N(C)[C@@H](Cc2ccccc2)C(=O)N[C@H](C(C)C)C(=O)N(C)[C@H](CC(C)C)C(=O)N[C@@H](C)C(=O)N[C@H](C)C(=O)N(C)[C@@H](CC(C)C)C(=O)N(C)[C@@H](CC(C)C)C(=O)N(C)[C@@H](C(C)C)C(=O)N1C
Second: CCCCCC[C@H]1C(=O)N[C@@H](CC)C(=O)N(C)CC(=O)N(C)[C@H](CC(C)C)C(=O)N[C@H](C(C)C)C(=O)N(C)[C@H](CC(C)C)C(=O)N[C@@H](C)C(=O)N[C@H](C)C(=O)N(C)[C@@H](CC(C)C)C(=O)N(C)[C@@H](CC(C)C)C(=O)N(C)[C@@H](C(C)C)C(=O)N1C
The IC20 of the first is 2.4-fold higher: 4000 nM for the first, 1700 nM for the second.
